Measurements pooled from the literature.
Each line is one published result; the experiments were not run side by side.
EGFR del752-759: Epidermal growth factor receptor (EGFR, Homo sapiens, UniProt P00533, del752-759)
EGFR: Epidermal growth factor receptor (EGFR, Homo sapiens, UniProt P00533)
EGFR G719C: Epidermal growth factor receptor (EGFR, Homo sapiens, UniProt P00533, G719C)
EGFR del746-750: Epidermal growth factor receptor (EGFR, Homo sapiens, UniProt P00533, del746-750)

SMILES	target	read-out	mode	technique	concentration	endpoint	result
COc1ccc2[nH]c3c4[nH]c5ccc(OC)cc5c4c4c(c3c2c1)C(=O)NC4=O	EGFR del752-759	binding			1 µM	remaining binding	68%
COc1ccc2oc(-c3ccc4nc(N)oc4c3)c/c(=N\c3ccccc3NC(=O)CCN)c2c1	EGFR	binding			1 µM	remaining binding	97%
Cc1ccc(NC(=O)c2ccnc(C(F)(F)F)c2)cc1-c1cc(OCCO)nc(N2CCOCC2)c1	EGFR G719C	binding			1 µM	remaining binding	97%
CC#CC(=O)N1CCC[C@H]1c1nc(-c2ccc(C(=O)Nc3ccccn3)cc2)c2c(N)nccn12	Epidermal growth factor receptor (EGFR, Homo sapiens, UniProt P00533, L858R/T790M)	enzyme activity	inhibitor		1 µM	inhibition	2%
CNC(=O)c1ccccc1Nc1nc(Nc2ccc(CO)nc2)ncc1Cl	EGFR	enzyme activity	inhibitor	radiometric	1 µM	remaining activity	26%
C[C@H]1CC[C@H](n2c3cnccc3c3cnc(Nc4ccc5c(n4)CCN(C(=O)CO)C5)nc32)CC1	EGFR del746-750	cell-free assay			1 µM	remaining signal	84%
N#Cc1ccc(NC(=O)Nc2ccccc2)cc1	EGFR	cell-free assay		competition with immobilised ligand	25 µM	remaining binding	87%
C=CC(=O)N1CCC([C@@H]2CCNc3c(C(N)=O)c(-c4ccc(Oc5ccccc5)cc4)nn32)CC1	EGFR del746-750	cell-free assay			1 µM	inhibition	21%
C#Cc1cnc(Nc2ccnc(CO)c2)nc1Nc1ccccc1S(C)(=O)=NC#N (centres unmarked)	EGFR	enzyme activity	inhibitor	radiometric	1 µM	remaining activity	80%
CO[C@@H]1[C@H](N(C)C(=O)c2ccccc2)C[C@H]2O[C@]1(C)n1c3ccccc3c3c4c(c5c6ccccc6n2c5c31)C(=O)NC4	EGFR G719C	enzyme activity	inhibitor		1 µM	inhibition	17%
CCCCC(=O)Nc1ccc(-c2ccc3ncn(CCC)c(=O)c3c2)cn1	Epidermal growth factor receptor (EGFR, Homo sapiens, UniProt P00533, L861Q)	binding		competition with immobilised ligand	0.5 µM	remaining binding	100%
C1=C/COCc2cc(ccc2OCCN2CCCC2)Nc2nccc(n2)-c2cccc(c2)COC/1	Epidermal growth factor receptor (EGFR, Homo sapiens, UniProt P00533, L858R)	binding			0.1 µM	remaining binding	71%
CNC(=O)c1ccccc1Nc1nc(Nc2ccc(CO)cc2)ncc1Cl	EGFR	enzyme activity	inhibitor	radiometric	1 µM	remaining activity	7.68%
CN1CCN(C(=O)c2ccc(NC(=O)Nc3ccc(N(C)c4ccnc(Nc5ccc(CS(C)(=O)=O)cc5)n4)cc3)cc2)CC1	EGFR del752-759	binding			1 µM	remaining binding	100%
